Assay results as given in PubChem BioAssay AID588703 (Broad Institute, 2011).
The source made the active and inactive calls. No rule for the calls is given here.

Columns and labels:
[1] = test system: HMLE_shTWIST viability, CellTiter-Glo luminescence, 72 h; test: cytotoxicity toward TWIST-knockdown HMLE CSC-like cells – cell-based, CellTiter-Glo luminescence, dry powder, dose response (AID 588703)
Outline: (§1)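 Material: HMLE_shTWIST stable human breast line, EMT-induced, CSC-like | Quantity: 1000 cells/well | Buffer or medium: Screening medium without serum | Timing: Compound added 24 h after seeding, then 72 h exposure | Measured by: CellTiter-Glo luminescence | Controls: DMSO-only wells as negative control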

[2] = as above; conditions: HMLE_shTWIST viability, CellTiter-Glo luminescence, 72 h
Outline: as §1

| Compound | AC50 [1] [nM] | outcome [2] |
| --- | --- | --- |
| O=C(COc1cc(Cl)ccc1Cl)N/N=C/c1ccc[nH]1 | 920 | – |
| Cc1cc(Cl)ccc1OCC(=O)N/N=C/c1ccc[nH]1 | 1600 | – |
| O=C(N/N=C/c1ccc[nH]1)c1cc2ccccc2o1 | 180 | – |
| O=C(COc1ccc(Cl)cc1Cl)N/N=C/c1ccc[nH]1 | 2210 | – |
| O=C(COc1ccc(Cl)cc1Cl)N/N=C/c1cnc[nH]1 | – | inactive |
| O=C(COc1c(Cl)cc(Cl)cc1Cl)N/N=C/c1ccc[nH]1 | 110 | – |
| CC(C)(C)c1ccc2c(c1)OC(C(=O)N/N=C/c1ccc[nH]1)CO2 (configuration not stated) | 2890 | – |
